Measurements pooled from the literature.
Protocols differ between the studies behind these lines.
Oprm1: Mu-type opioid receptor (Oprm1, Rattus norvegicus, UniProt P33535)

| SMILES | target | test | conditions | measurement | value |
| --- | --- | --- | --- | --- | --- |
| Cn1cc(-c2cccc(N3CCc4c(sc5c4CC(C)(C)C5)C3=O)c2CO)cc(Nc2ccncn2)c1=O | Mast/stem cell growth factor receptor Kit (KIT, Homo sapiens, UniProt P10721, T670I) | enzyme activity, inhibitor | 1 µM | inhibition | 0% |
| Nc1ncc(-c2nc(N3CCOCC3)nc(N3CCOCC3)n2)c(C(F)F)n1 | Mast/stem cell growth factor receptor Kit (KIT, Homo sapiens, UniProt P10721, V559D) | binding, competition with immobilised ligand | 10 µM | remaining binding | 18% |
| CCCC[C@H]1CNCCN1C[C@@H]1CCCN1C[C@@H](Cc1ccc2ccccc2c1)N1CCN(CCC23CC4CC(CC(C4)C2)C3)[C@H]([C@@H](C)O)C1 | Oprm1 | ligand displacement, radioligand | 0.5 µM, 1 h, pH 7.5, cell membranes | remaining binding | 102% |
| COc1cc(Cl)c(C(=O)N[C@@H](CN[C@H]2CC[C@@H](N)CC2)Cc2ccc(C#N)cc2)cc1-c1ccc(CN[C@H](C)c2ccc(C)cc2)o1 | Serine/threonine-protein kinase Nek11 (NEK11, Homo sapiens, UniProt Q8NG66) | enzyme activity, inhibitor | 1 µM | remaining activity | 107% |
| C#Cc1n[nH]c2c(-c3cn(C(C)c4ccccn4)c(=O)[nH]c3=O)cc(F)cc12 (stereo not shown) | Myosin light chain kinase, smooth muscle (MYLK, Homo sapiens, UniProt Q15746) | enzyme activity, inhibitor | 1 µM | inhibition | 4% |
| COc1ncccc1-c1cnn2ccc(N3CCN(C(=O)OC(C)C)CC3)nc12 | Casein kinase II subunit alpha (CSNK2A1, Homo sapiens, UniProt P68400) | binding, competition with immobilised ligand | 1 µM | remaining binding | 79% |
| CC(C)(C)c1nc2c(s1)c1nc(N)ncc1c1ccc(NS(=O)(=O)c3c(F)cccc3F)c(F)c12 | Tau-tubulin kinase 1 (TTBK1, Homo sapiens, UniProt Q5TCY1) | enzyme activity, inhibitor, radiometric | 1 µM | remaining activity | 79% |
| Oc1ccc(C[C@@H]2CN([C@H](Cc3ccc4ccccc4c3)CN3CCC[C@H]3CN3CCNC[C@@H]3Cc3ccc4ccccc4c3)CCN2CCC23CC4CC(CC(C4)C2)C3)cc1 | Oprm1 | ligand displacement, radioligand | 0.5 µM, 1 h, pH 7.5, cell membranes | remaining binding | 112% |
| Cc1nn(C)cc1-c1nc2c(N3CCN(Cc4ccc(Cl)cc4)CC3)c(Cl)cnc2[nH]1 | Mast/stem cell growth factor receptor Kit (KIT, Homo sapiens, UniProt P10721, D816H) | binding, competition with immobilised ligand | 1 µM | remaining binding | 71% |
| OC[C@H]1CNCCN1C[C@@H]1CCCN1C[C@H](CC1CCCCC1)N1CCN(CCC23CC4CC(CC(C4)C2)C3)[C@H](Cc2ccc(O)cc2)C1 | Oprm1 | ligand displacement, radioligand | 0.5 µM, 1 h, pH 7.5, cell membranes | remaining binding | 108% |
| CCN(CC)CCCC[C@H](NC(=O)[C@H](CC(C)C)NC(=O)[C@H](C)NC(=O)[C@H](Cc1ccccc1)NC(=O)c1ccc(C(C)(C)C)cc1)C(=O)N[C@@H](CO)C(=O)OC | 5-hydroxytryptamine receptor 5A (HTR5A, Homo sapiens, UniProt P47898) | ligand displacement, radioligand | 10 µM | remaining binding | 93.1% |
| CC[C@@H](C)[C@@H]1CN([C@@H](CC2CCCCC2)CN2CCC[C@H]2CN2CCNC[C@@H]2CO)CCN1CCc1ccc(Cl)c(Cl)c1 | Oprm1 | ligand displacement, radioligand | 0.5 µM, 1 h, pH 7.5, cell membranes | remaining binding | 97.8% |
| Cn1cc(-c2cc(F)cc(N3CCn4c(cc5c4CCCC5)C3=O)c2CO)cc(Nc2ccc(N3CCN(C4COC4)CC3)cn2)c1=O | Phosphatidylinositol 4,5-bisphosphate 3-kinase catalytic subunit delta isoform (PIK3CD, Homo sapiens, UniProt O00329) | enzyme activity, inhibitor | 0.1 µM | inhibition | -1% |
